Assay results published in ChEMBL document CHEMBL1124476, “1-(2-aminoethyl)-6-aryl-4H- [1,2,4]triazolo[4,3-a][1,4]benzodiazepines with diuretic and natriuretic activity” (J Med Chem, 1989).

Experiments:
[1] = Diuretic activity at 40 mg/kg (screening dose-94.6 umol/kg) in […] in a one stage experiment; T/C = urine vol of treated rats / urine vol of control rats; format: functional
How it was run: (§1)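 40 mg/kg given by gavage in 25 mL/kg 0.9% saline with 0.5% (carboxymethyl)cellulose. Four rats per agent, two per metabolism cage; 20 controls; 5 h urine. T/C = treated/control urine volume. Stage-1 T/C of 1.66 or more leads to stage 2; product T/C1·T/C2 of 3.34 or more counts as active.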

[2] = Diuretic activity at 40 mg/kg (screening dose 84 umol/kg) in […] in a one stage experiment; T/C = urine vol of treated rats / urine vol of control rats; format: functional; how it was run: as §1
[3] = tested on: Rattus norvegicus; assay: Mean excretion of potassium in conscious rats at a dose of 30 mg/kg given orally; format: ADME, organism-based; parameters: dose 30 mg/kg, route oral; settings: in vivo, po
How it was run: (§2)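 Secondary dose-response in male Sprague-Dawley rats (~160 g), fasted and hydrated as in the primary screen. Oral gavage at 0.3-100 mg/kg in 25 mL/kg saline/0.5% CMC, three cages of two rats per dose. Urine collected 5 h; Na, K, Cl, HCO3 measured. Values are mean excretion (mequiv), compared with controls at P < 0.05.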

[4] = organism: Rattus norvegicus; assay: […]; format: ADME, organism-based, Urine; parameters: dose 10 mg/kg, route oral; settings: in vivo, po, 10 mg/kg
How it was run: (§3)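 Male Sprague-Dawley rats, about 160 g, fasted 24 h and water withheld 1 1/2 h beforehand; food and water withheld during the test. Dosing by gavage with 25 mL/kg 0.9% saline containing 0.5% (carboxymethyl)cellulose, agent dissolved or suspended. Three cages of two rats each per dose, held in metabolism cages. Urine collected over 5 h. Volume given in mL, Na+ in mequiv. Significance versus control at P < 0.05.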

[5] = tested on: Rattus norvegicus; assay: Mean excretion of potassium in conscious rats at a dose of 0.3 mg/kg given orally; format: ADME, organism-based; parameters: dose 0.3 mg/kg, route oral; settings: in vivo, po; how it was run: as §2
[6] = organism: Rattus norvegicus; assay: […]; format: ADME, organism-based, Urine; parameters: dose 30 mg/kg, route oral; settings: in vivo, po, 30 mg/kg; how it was run: as §3
[7] = organism: Rattus norvegicus; assay: […]; format: ADME, organism-based, Urine; parameters: dose 3 mg/kg, route oral; settings: in vivo, po, 3 mg/kg; how it was run: as §3
[8] = tested on: Rattus norvegicus; assay: Mean excretion of chloride in conscious rats at a dose of 10 mg/kg given orally; format: ADME, organism-based; parameters: dose 10 mg/kg, route oral; settings: in vivo, po; how it was run: as §2
[9] = tested on: Rattus norvegicus; assay: Mean excretion of sodium in conscious rats at a dose of 10 mg/kg given orally; format: ADME, organism-based; parameters: dose 10 mg/kg, route oral; settings: in vivo, po; how it was run: as §3
[10] = organism: Rattus norvegicus; assay: […]; format: ADME, organism-based, Urine; parameters: dose 0.3 mg/kg, route oral; settings: in vivo, po, 0.3 mg/kg
How it was run: (§4)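 Dose-response test in male Sprague-Dawley rats of about 160 g, fasted 24 h, with water withheld 1½ h before and during the test. Each rat got a single gavage of 25 mL/kg 0.9% saline with 0.5% carboxymethylcellulose carrying the agent (0.3–100 mg/kg range). Rats were housed two per metabolism cage, and urine was collected for 5 h. Mean urine volume (mL) was compared with controls (P < 0.05).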

[11] = tested on: Rattus norvegicus; assay: Mean excretion of chloride in conscious rats at a dose of 30 mg/kg given orally; format: ADME, organism-based; parameters: dose 30 mg/kg, route oral; settings: in vivo, po; how it was run: as §2
[12] = tested on: Rattus norvegicus; assay: Mean excretion of chloride in conscious rats at a dose of 100 mg/kg given orally; format: ADME, organism-based; parameters: dose 100 mg/kg, route oral; settings: in vivo, po; how it was run: as §2
[13] = tested on: Rattus norvegicus; assay: Mean excretion of chloride in conscious rats at a dose of 3.0 mg/kg given orally; format: ADME, organism-based; parameters: dose 3 mg/kg, route oral; settings: in vivo, po; how it was run: as §2
[14] = organism: Rattus norvegicus; assay: […]; format: ADME, organism-based, Urine; parameters: dose 1 mg/kg, route oral; settings: in vivo, po, 1 mg/kg; how it was run: as §4
[15] = organism: Rattus norvegicus; assay: […]; format: ADME, organism-based, Urine; parameters: dose 100 mg/kg, route oral; settings: in vivo, po, 100 mg/kg; how it was run: as §3
[16] = tested on: Rattus norvegicus; assay: Mean excretion of sodium in conscious rats at a dose of 100 mg/kg given orally; format: ADME, organism-based; parameters: dose 100 mg/kg, route oral; settings: in vivo, po; how it was run: as §3
[17] = tested on: Rattus norvegicus; assay: Mean excretion of Cl- in conscious rats at a dose of 0.3 mg/kg given orally; format: ADME, organism-based, Urine; parameters: dose 0.3 mg/kg, route oral; settings: in vivo, po; how it was run: as §4
[18] = tested on: Rattus norvegicus; assay: Mean excretion of potassium in conscious rats at a dose of 10 mg/kg given orally; format: ADME, organism-based; parameters: dose 10 mg/kg, route oral; settings: in vivo, po; how it was run: as §2
[19] = tested on: Rattus norvegicus; assay: Mean excretion of potassium in conscious rats at a dose of 3.0 mg/kg given orally; format: ADME, organism-based; parameters: dose 3 mg/kg, route oral; settings: in vivo, po; how it was run: as §2
[20] = tested on: Rattus norvegicus; assay: Mean excretion of potassium in conscious rats at a dose of 100 mg/kg given orally; format: ADME, organism-based; parameters: dose 100 mg/kg, route oral; settings: in vivo, po; how it was run: as §2
[21] = tested on: Rattus norvegicus; assay: Mean excretion of sodium in conscious rats at a dose of 0.3 mg/kg given orally; format: ADME, organism-based; parameters: dose 0.3 mg/kg, route oral; settings: in vivo, po; how it was run: as §3
[22] = tested on: Rattus norvegicus; assay: Mean excretion of sodium in conscious rats at a dose of 3.0 mg/kg given orally; format: ADME, organism-based; parameters: dose 3 mg/kg, route oral; settings: in vivo, po; how it was run: as §3
[23] = Diuretic activity at 40 mg/kg (screening dose-97.3 umol/kg) in […] in a two stage experiment; T/C1.2 = urine vol of treated rats / urine vol of control rats; format: functional; how it was run: as §1
[24] = tested on: Rattus norvegicus; assay: Mean excretion of potassium in conscious rats at a dose of 1.0 mg/kg given orally; format: ADME, organism-based; parameters: dose 1 mg/kg, route oral; settings: in vivo, po; how it was run: as §2
[25] = tested on: Rattus norvegicus; assay: Mean excretion of […] in conscious rats at a dose of 1.0 mg/kg given orally; format: ADME, organism-based; parameters: dose 1 mg/kg, route oral; settings: in vivo, po; how it was run: as §3
[26] = Diuretic activity at 40 mg/kg (screening dose-97.3 umol/kg) in […] in a one stage experiment; T/C = urine vol of treated rats / urine vol of control rats; format: functional; how it was run: as §1
[27] = tested on: Rattus norvegicus; assay: Mean excretion of chloride in conscious rats at a dose of 1.0 mg/kg given orally; format: ADME, organism-based; parameters: dose 1 mg/kg, route oral; settings: in vivo, po; how it was run: as §2
[28] = tested on: Rattus norvegicus; assay: Mean excretion of sodium in conscious rats at a dose of 30 mg/kg given orally; format: ADME, organism-based; parameters: dose 30 mg/kg, route oral; settings: in vivo, po; how it was run: as §3
[29] = Diuretic activity at 40 mg/kg (screening dose-75 umol/kg) in […] in a two stage experiment; T/C1.2 = urine vol of treated rats / urine vol of control rats; format: functional; how it was run: as §1
[30] = Diuretic activity at 40 mg/kg (screening dose-75 umol/kg) in […] in a one stage experiment; T/C = urine vol of treated rats / urine vol of control rats; format: functional; how it was run: as §1

CN(C)CC(CN(C)C)c1nnc2n1-c1ccc(Cl)cc1C(c1ccccc1)=NC2
T/C 1 [1]: 1.22

CN(C)CC(c1ccc(Cl)cc1)c1nnc2n1-c1ccc(Cl)cc1C(c1ccccc1)=NC2 (centres undefined)
T/C 1 [2]: 0.9

CN(C)CCc1nnc2n1-c1ccc(Br)cc1C(c1ccccn1)=NC2
Mean excretion of K+ [3]: 0.37 m equiv
Mean urine volume [4]: 5.63 mL
Mean excretion of K+ [5]: 0.38 m equiv
Mean urine volume [6]: 8.05 mL
Mean urine volume [7]: 5.53 mL
Mean excretion of Cl- [8]: 0.81 m equiv
Mean excretion of Na+ [9]: 0.77 m equiv
Mean urine volume [10]: 5.94 mL
Mean excretion of Cl- [11]: 1.05 m equiv
Mean excretion of Cl- [12]: 1.21 m equiv
Mean excretion of Cl- [13]: 0.84 m equiv
Mean urine volume [14]: 4.69 mL
Mean urine volume [15]: 11.02 mL
Mean excretion of Na+ [16]: 1.26 m equiv
Mean excretion of Cl- [17]: 0.81 m equiv
Mean excretion of K+ [18]: 0.33 m equiv
Mean excretion of K+ [19]: 0.39 m equiv
Mean excretion of K+ [20]: 0.41 m equiv
Mean excretion of Na+ [21]: 0.74 m equiv
Mean excretion of Na+ [22]: 0.79 m equiv
T/C 1.2 [23]: 3.46
Mean excretion of K+ [24]: 0.32 m equiv
Mean excretion of Na+ [25]: 0.6 m equiv
T/C 1 [26]: 1.75
Mean excretion of Cl- [27]: 0.7 m equiv
Mean excretion of Na+ [28]: 1.03 m equiv

CN(C)CC(c1ccccc1)c1nnc2n1-c1ccc(I)cc1C(c1ccccc1)=NC2 (centres undefined)
Mean excretion of K+ [3]: 0.24 m equiv
Mean urine volume [4]: 10.8 mL
Mean excretion of K+ [5]: 0.18 m equiv
T/C 1.2 [29]: 9.39
Mean urine volume [6]: 12.9 mL
Mean urine volume [7]: 4.86 mL
Mean excretion of Cl- [8]: 1.5 m equiv
Mean excretion of Na+ [9]: 1.64 m equiv
Mean urine volume [10]: 5.09 mL
Mean excretion of Cl- [11]: 1.73 m equiv
Mean excretion of Cl- [12]: 1.82 m equiv
Mean excretion of Cl- [13]: 0.76 m equiv
Mean urine volume [14]: 4.8 mL
Mean urine volume [15]: 14.57 mL
Mean excretion of Na+ [16]: 2.09 m equiv
Mean excretion of Cl- [17]: 0.8 m equiv
Mean excretion of K+ [18]: 0.19 m equiv
Mean excretion of K+ [19]: 0.23 m equiv
Mean excretion of K+ [20]: 0.24 m equiv
Mean excretion of Na+ [21]: 0.75 m equiv
Mean excretion of Na+ [22]: 0.66 m equiv
Mean excretion of K+ [24]: 0.25 m equiv
Mean excretion of Na+ [25]: 0.65 m equiv
Mean excretion of Cl- [27]: 0.7 m equiv
Mean excretion of Na+ [28]: 1.98 m equiv
T/C 1 [30]: 3.26
